The list is not random: actives were taken first. Their share in the collection is about 1.9%.
HCV core dimer: blocks dimerization of HCV core protein; TR-FRET GST/Flag-core106 dimerization, 1536-well; 300,000 compounds, 0.33% hits; AID 1899; inhibition, % at 5 µM;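 active = inhibition above the mean of all tested compounds plus 3 SD, set per screening campaign, cut at about 45% in these data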
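assay system = GST-tagged and Flag-tagged HCV core protein residues 1-106 | controls = unlabelled core106 and no-GST-core106 wells | incubation = compound-protein-antibody incubation 4 h at 22.5 °C | probe or stimulus = Eu donor and XL665 acceptor anti-tag antibodies | read-out = % inhibition based on acceptor/donor emission ratio | signal = TR-FRET 671 and 617 nm emission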
Rce1 inh: blocks yeast Ras-converting enzyme; yeast membranes, quenched prenylated peptide cleavage fluorescence; AID 2563; Q03530; 290,000 compounds, 0.27% hits; calls only;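 active = fall in fluorescence gain of 50% or more versus controls, with final raw signal at or below 3038400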
Pemphigus Ab inh: human desmoglein-3 autoantibody binding inhibition. P32926. DSG3-coupled beads, scFv-anti-DSG3-GFP binding, flow cytometry; stronger effect = lower value. binding (percent of control), % at 10 µM. 310,000 compounds, 0.48% hits. AID 588358;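 active = binding more than 3 SD below its plate's average and above zero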;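 also: hits lower antibody fragment binding to DSG3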
Target sequence (P32926 whole entry, looked up, the tested form may be a part): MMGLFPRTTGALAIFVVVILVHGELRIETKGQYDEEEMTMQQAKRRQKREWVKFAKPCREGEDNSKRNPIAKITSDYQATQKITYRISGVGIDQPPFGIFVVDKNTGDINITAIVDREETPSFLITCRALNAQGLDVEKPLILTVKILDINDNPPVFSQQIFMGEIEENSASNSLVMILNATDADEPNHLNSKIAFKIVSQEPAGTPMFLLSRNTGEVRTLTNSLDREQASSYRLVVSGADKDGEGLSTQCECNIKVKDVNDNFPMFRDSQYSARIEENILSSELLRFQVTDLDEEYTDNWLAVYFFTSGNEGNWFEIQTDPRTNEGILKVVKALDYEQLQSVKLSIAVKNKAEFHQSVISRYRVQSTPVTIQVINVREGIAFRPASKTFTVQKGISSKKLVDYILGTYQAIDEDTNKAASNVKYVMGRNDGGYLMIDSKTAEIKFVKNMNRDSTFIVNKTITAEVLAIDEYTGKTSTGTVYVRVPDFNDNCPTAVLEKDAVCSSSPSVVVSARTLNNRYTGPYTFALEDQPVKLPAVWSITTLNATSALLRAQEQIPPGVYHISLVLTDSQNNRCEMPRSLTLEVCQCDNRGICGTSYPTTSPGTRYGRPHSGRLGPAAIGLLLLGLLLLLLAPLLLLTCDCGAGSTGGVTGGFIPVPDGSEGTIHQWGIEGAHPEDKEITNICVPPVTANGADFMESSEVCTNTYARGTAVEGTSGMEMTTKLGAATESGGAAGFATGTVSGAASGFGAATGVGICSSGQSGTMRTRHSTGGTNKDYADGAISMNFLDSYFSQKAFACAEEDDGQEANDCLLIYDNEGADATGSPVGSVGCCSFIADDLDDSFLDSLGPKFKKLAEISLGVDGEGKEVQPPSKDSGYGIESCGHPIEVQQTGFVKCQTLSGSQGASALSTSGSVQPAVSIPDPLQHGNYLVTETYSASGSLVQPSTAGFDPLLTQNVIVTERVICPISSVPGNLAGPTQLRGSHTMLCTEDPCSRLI
Tb MetRS inh: blocks T. brucei methionyl-tRNA synthetase activity. 360,000 compounds, 0.4% hits. inhibition, % at 11.9 µM. purified T. brucei MetRS, ATP depletion, Kinase-Glo luminescence;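 active = inhibition above a per-plate cutoff of the control wells' mean inhibition plus 3 SD, cut at about 5.5% in these data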
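Material: T. brucei methionyl-tRNA synthetase, purified; reagent: substrates ATP, L-methionine and bulk Escherichia coli tRNA; dosing: 11.9 µM single point; timing: 15 min plus 2 h at 25 °C; detection: luminescence of leftover ATP; evaluation: % inhibition; control set: DMSO-only wells as low control; replicates: singlicate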
NadD inh: NadD (S. aureus) enzyme inhibition. purified NadD enzyme, colorimetric absorbance read-out. inhibition, % at 20 µM. 360,000 compounds, 0.78% hits. AID 602399; in the data active = inhibition above about 26%
Tb MetRS conf: Trypanosoma brucei MetRS inhibition confirmed; T. brucei MetRS enzyme, luminescence (ATP depletion); shares compounds with Tb MetRS inh; 1,400 compounds, 93% hits; inhibition, % at 11.9 µM; in the data active = inhibition above about 7%
Jurkat tox: kills Jurkat cells in T. brucei MetRS counterscreen. shares compounds with Tb MetRS inh. Jurkat cells viability, ATP luminescence. inhibition, % at 8.3 µM. 1,400 compounds, 12% hits. AID 624413; in the data active = inhibition above about 15%
TbMetRS FP orth: T. brucei MetRS inhibition, orthogonal assay | shares compounds with Tb MetRS inh | 1,400 compounds, 44% hits | AID 651607 | purified T. brucei MetRS, fluorescence polarization | inhibition, % at 11.9 µM; in the data active = inhibition above about 17%
Each line names hits and unclear results; the compound was inactive in the other large screens (follow-up assays come after a bar, where shown).

CC(=O)NNC(=O)CCn1nnc2ccccc21	none
Cc1ccc(NC2Nc3cc(C)nn3S2)c(C)c1 (configuration not stated)	none
OC(COc1ccccc1)CN1CCN(c2ccccc2)CC1 (configuration not stated)	none (no result: HCV core dimer, Rce1 inh)
COc1ccc(N2CCN(C(=O)c3ccccc3Br)CC2)c([N+](=O)[O-])c1	Tb MetRS inh 14 | Tb MetRS conf 30 | Jurkat tox inactive | TbMetRS FP orth 18
S=c1[nH]nc(-c2ccccn2)n1/N=C/c1ccc(Cl)c(Cl)c1	none
COc1ccc(/C=C2/N=C(SCC(=O)Nc3cc(C)on3)N(c3ccccc3)C2=O)cc1	none (no result: Rce1 inh)
CCN(CC)C(=O)CCCOc1ccc(Cl)cc1Cl	Tb MetRS inh 9.1 (no result: Pemphigus Ab inh) | Tb MetRS conf 16.2 | Jurkat tox inactive | TbMetRS FP orth inactive
Cc1cnc(NC(=O)CSc2nnc(COc3ccccc3)o2)s1	none (no result: Pemphigus Ab inh)
Cc1cc(N2CCOCC2)nc2ccccc12	none
Cc1cc(C)nc(NS(=O)(=O)c2ccc(NC(=O)C3COc4ccccc4O3)cc2)n1 (configuration not stated)	none
Cc1ccc(C(=O)NCCc2nc3ccccc3[nH]2)cc1[N+](=O)[O-]	Tb MetRS inh 77.2 | Tb MetRS conf 78.2 | Jurkat tox 19.8 | TbMetRS FP orth 59.1
O=C(O)c1ccc(N2CCN(Cc3ccc4c(c3)OCO4)CC2)c([N+](=O)[O-])c1	Tb MetRS inh 7.0 | Tb MetRS conf 16 | Jurkat tox inactive | TbMetRS FP orth inactive
CCO[C@@H]1OC(C(=O)NCc2nc3ccccc3[nH]2)=C[C@H](C(C)(C)C)[C@H]1CCCO	Tb MetRS inh 6.4 | Tb MetRS conf 33 | Jurkat tox 71 | TbMetRS FP orth inactive
O=C(Nn1c(-c2ccc(Br)cc2)nc2ccccc2c1=O)c1ccc([N+](=O)[O-])cc1	Tb MetRS inh 8.7 | Tb MetRS conf 18.1 | Jurkat tox inactive | TbMetRS FP orth inactive
O=C(c1cnc2sccn2c1=O)N1CCN(c2ccccc2Cl)CC1	none
COc1ccc(N2CCN(C(=O)c3ccccc3)CC2)c([N+](=O)[O-])c1	Tb MetRS inh 8.2 | Tb MetRS conf 9.3 | Jurkat tox inactive | TbMetRS FP orth inactive
CCCCN(C(=O)Oc1ccccc1)C1CCS(=O)(=O)C1 (configuration not stated)	none (no result: Pemphigus Ab inh)
CNC(=O)COC(=O)c1ccc(Cl)c(S(N)(=O)=O)c1	Tb MetRS inh 6.4 | Tb MetRS conf inactive | Jurkat tox inactive | TbMetRS FP orth inactive
O=C(CSCc1nc2ccccc2[nH]1)N1CCN(c2cccc(Cl)c2)CC1	Tb MetRS inh 13 | Tb MetRS conf 26 | Jurkat tox inactive | TbMetRS FP orth inactive
COc1ccc(C(=O)Nc2oc(-c3ccccc3)c(-c3ccccc3)c2C#N)cc1OC	none
Cc1ccccc1/C=N/Nc1ccnc2cc(Cl)ccc12	none
O=C(NCCc1nc2ccccc2[nH]1)c1ccc(Cl)c([N+](=O)[O-])c1	Tb MetRS inh 94.3 | Tb MetRS conf 99.6 | Jurkat tox inactive | TbMetRS FP orth 97.2
CCOc1cc(/C=N/NC(=O)Cc2ccc(C(F)(F)F)cc2[N+](=O)[O-])c(Br)cc1OC	none
O=C(COc1ccccc1)NS(=O)(=O)c1ccccc1	none (no result: Rce1 inh)
CCOC(=O)c1cccc(NC(=O)Cn2c(CC(=O)NC)nc3ccccc32)c1	Tb MetRS inh 79 | Tb MetRS conf 88 | Jurkat tox inactive | TbMetRS FP orth 71
Clc1ccccc1-c1ccc2ncnc(NCc3ccc4c(c3)OCO4)c2c1	Tb MetRS inh 26.1 (no result: HCV core dimer, Rce1 inh) | Tb MetRS conf 32.2 | Jurkat tox inactive | TbMetRS FP orth 21.9
S=c1[nH]nc(CCc2nc3ccccc3[nH]2)n1-c1cccc(Cl)c1	Tb MetRS inh 7.7 | Tb MetRS conf 14 | Jurkat tox inactive | TbMetRS FP orth inactive
CCO[C@H]1OC(C(=O)NCc2nc3ccccc3[nH]2)=C[C@@H](c2ccc(Br)cc2)[C@@H]1CCCO	Tb MetRS inh 38 | Tb MetRS conf 80 | Jurkat tox inactive | TbMetRS FP orth 57
Cc1nn(Cc2ccccc2Cl)c(C)c1C(=O)NC1=NCCS1	none
Brc1ccc(-n2c(SCc3nc4ccccc4[nH]3)nnc2-c2ccncc2)cc1	Tb MetRS inh 27 | Tb MetRS conf 42 | Jurkat tox inactive | TbMetRS FP orth inactive
O=C(NCC(O)c1ccc([N+](=O)[O-])cc1)Nc1ccccc1 (configuration not stated)	Pemphigus Ab inh inconclusive, Tb MetRS inh 27.2 | Tb MetRS conf 46.2 | Jurkat tox inactive | TbMetRS FP orth 21.3
CCOC(=O)c1[nH]c2ccccc2c1NC(C)=O	none
CCN(C(=O)CSc1nnc(-c2c[nH]c3ccccc23)o1)C1CCS(=O)(=O)C1 (configuration not stated)	Tb MetRS inh 7.3 | Tb MetRS conf 13.3 | Jurkat tox inactive | TbMetRS FP orth inactive
Cc1ccc2nc(C3CCN(S(=O)(=O)c4ccc5ccccc5c4)CC3)[nH]c2c1	Tb MetRS inh 48 | Tb MetRS conf 69 | Jurkat tox inactive | TbMetRS FP orth 36
Cc1ccc2[nH]c(=O)c(CN(Cc3cccs3)Cc3nnnn3Cc3ccccc3)cc2c1	Tb MetRS inh 9.1 | Tb MetRS conf 20.8 | Jurkat tox inactive | TbMetRS FP orth inactive
COC(=O)CSc1nc2sc3c(c2c(=O)n1-c1ccc(OC)cc1)CCN(C)C3	none (no result: HCV core dimer)
CCOC(=O)C(/C=C(\C#N)C(=O)OCC)=C(/N)N1CCN(c2ccc(Cl)cc2)CC1	Tb MetRS inh 40.4 | Tb MetRS conf 49.4 | Jurkat tox inactive | TbMetRS FP orth 24.2
Cc1nc2ccccc2n(CC(=O)Nc2cc(Cl)cc(Cl)c2)c1=O	Tb MetRS inh 5.8 | Tb MetRS conf 11 | Jurkat tox inactive | TbMetRS FP orth inactive
CCOC(=O)Cn1nnnc1CN(Cc1cccs1)Cc1cc2cc(C)ccc2[nH]c1=O	none (no result: Pemphigus Ab inh)
CC(C)NC(=O)CCCOc1ccc(Cl)cc1Cl	Tb MetRS inh 6.3 | Tb MetRS conf 11.0 | Jurkat tox inactive | TbMetRS FP orth inactive
COc1ccc2c(c1)c(CC(=O)Nc1ccc(C(C)=O)cc1)c(C)n2C(=O)c1ccc(Cl)cc1	none
O=S(=O)(c1ccc2nc(COc3ccc(Cl)cc3Cl)[nH]c2c1)N1CCOCC1	Tb MetRS inh 12 | Tb MetRS conf 21 | Jurkat tox inactive | TbMetRS FP orth inactive
CCCCN(CC)CCNC(=O)c1cc2cc3ccc(Cl)cc3nc2o1	none
